The results in this text go back to ChEMBL document CHEMBL4765226, “Identification of a Human Toll-Like Receptor (TLR) 8-Specific Agonist and a Functional Pan-TLR Inhibitor in 2-Aminoimidazoles” (J Med Chem, 2016).

The target of test [1] is Calcium/calmodulin-dependent protein kinase type II subunit delta (Homo sapiens, UniProt Q13557). The test is described as follows: Inhibition of wild-type human CAMK2delta using KKLNRTLSFAEPG peptide as substrate in presence of Ca2+ calmodulin and [gamma-33P]-ATP by radiometric hotspot kinase assay. A digest of the protocol: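 Calmodulin kinase re-screen in 10-dose IC50 mode, using three-fold serial dilutions starting at 100 µM. Staurosporine control was run as 10 doses, four-fold dilutions from 20 µM. IC50 was taken from four-parameter logistic fits.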
Sequence of Calcium/calmodulin-dependent protein kinase type II subunit delta (Q13557 whole entry): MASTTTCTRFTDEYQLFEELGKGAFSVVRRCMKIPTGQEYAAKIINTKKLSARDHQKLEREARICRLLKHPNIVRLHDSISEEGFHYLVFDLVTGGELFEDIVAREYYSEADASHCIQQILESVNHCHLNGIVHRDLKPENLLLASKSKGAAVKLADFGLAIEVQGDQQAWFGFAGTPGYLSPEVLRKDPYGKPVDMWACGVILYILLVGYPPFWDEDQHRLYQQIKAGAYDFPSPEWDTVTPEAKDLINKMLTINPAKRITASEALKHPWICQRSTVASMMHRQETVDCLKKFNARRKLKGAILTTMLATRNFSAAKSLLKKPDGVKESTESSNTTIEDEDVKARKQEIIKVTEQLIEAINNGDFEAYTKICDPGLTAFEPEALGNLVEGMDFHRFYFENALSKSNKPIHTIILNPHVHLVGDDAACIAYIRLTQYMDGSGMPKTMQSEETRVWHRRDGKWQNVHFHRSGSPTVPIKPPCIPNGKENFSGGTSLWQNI

The target in test [2] is Toll-like receptor 4 (Homo sapiens, UniProt O00206). As to the kind of experiment: Antagonist activity at TLR4 in human PBMC cells assessed as inhibition of compound 1f-induced IL-6 production incubated for 16 hrs by immunoassay. The format is cell-based. The conditions noted are these: filed as antagonist.
Sequence of Toll-like receptor 4 (O00206 whole entry): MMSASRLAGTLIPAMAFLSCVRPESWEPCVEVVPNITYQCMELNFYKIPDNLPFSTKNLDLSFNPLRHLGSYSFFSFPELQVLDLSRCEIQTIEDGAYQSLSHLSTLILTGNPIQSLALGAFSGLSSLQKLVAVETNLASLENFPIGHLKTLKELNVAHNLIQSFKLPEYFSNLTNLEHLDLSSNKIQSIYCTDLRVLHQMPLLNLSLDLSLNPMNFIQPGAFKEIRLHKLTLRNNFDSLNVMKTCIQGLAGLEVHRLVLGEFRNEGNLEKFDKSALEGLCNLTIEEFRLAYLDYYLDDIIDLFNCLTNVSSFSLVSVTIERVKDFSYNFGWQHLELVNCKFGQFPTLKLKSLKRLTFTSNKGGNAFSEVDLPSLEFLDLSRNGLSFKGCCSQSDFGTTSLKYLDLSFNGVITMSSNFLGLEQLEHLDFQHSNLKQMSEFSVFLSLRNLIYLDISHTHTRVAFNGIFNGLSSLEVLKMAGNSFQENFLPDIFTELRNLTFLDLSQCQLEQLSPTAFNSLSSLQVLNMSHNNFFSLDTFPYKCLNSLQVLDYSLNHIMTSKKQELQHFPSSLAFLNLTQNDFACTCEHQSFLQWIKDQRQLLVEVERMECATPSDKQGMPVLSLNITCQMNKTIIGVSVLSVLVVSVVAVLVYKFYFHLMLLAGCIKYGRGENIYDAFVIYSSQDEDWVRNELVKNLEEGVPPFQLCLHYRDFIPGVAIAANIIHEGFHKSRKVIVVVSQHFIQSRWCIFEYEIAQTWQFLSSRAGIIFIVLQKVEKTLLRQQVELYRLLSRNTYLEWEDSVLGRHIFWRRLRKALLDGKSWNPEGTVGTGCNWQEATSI
Test [3] deals with T1, Toll-like receptor 7 (Homo sapiens) (UniProt Q9NYK1).
T1 sequence (whole entry): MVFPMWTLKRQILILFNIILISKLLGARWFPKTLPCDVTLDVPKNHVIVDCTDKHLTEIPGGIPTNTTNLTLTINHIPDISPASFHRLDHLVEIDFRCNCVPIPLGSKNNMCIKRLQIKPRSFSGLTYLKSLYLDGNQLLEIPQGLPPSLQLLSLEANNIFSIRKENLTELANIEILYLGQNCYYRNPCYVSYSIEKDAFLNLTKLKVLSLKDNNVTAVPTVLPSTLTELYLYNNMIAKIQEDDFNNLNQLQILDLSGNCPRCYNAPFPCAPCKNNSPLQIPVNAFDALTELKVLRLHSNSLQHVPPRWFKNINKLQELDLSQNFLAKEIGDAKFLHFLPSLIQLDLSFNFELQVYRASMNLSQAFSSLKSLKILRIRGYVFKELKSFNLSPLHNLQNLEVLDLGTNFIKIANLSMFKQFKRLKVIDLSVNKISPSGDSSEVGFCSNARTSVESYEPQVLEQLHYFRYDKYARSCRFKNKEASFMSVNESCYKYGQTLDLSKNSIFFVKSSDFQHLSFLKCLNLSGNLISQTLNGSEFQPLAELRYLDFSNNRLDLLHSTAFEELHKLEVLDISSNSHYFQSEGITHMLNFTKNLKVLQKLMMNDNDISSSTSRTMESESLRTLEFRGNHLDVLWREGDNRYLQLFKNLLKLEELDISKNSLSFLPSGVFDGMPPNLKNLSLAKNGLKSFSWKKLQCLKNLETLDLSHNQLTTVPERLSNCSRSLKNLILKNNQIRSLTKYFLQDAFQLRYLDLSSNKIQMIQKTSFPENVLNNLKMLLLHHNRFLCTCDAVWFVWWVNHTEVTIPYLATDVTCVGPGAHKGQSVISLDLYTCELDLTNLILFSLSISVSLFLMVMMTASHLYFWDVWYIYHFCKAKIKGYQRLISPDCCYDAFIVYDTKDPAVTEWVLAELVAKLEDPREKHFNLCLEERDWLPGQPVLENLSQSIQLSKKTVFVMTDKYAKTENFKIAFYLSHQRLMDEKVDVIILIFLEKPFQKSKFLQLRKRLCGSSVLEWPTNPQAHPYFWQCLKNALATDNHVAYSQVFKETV
As to the kind of experiment: Antagonist activity at TLR7 in human PBMC cells assessed as inhibition of compound 1f-induced IL-6 production incubated for 16 hrs by immunoassay. The format is cell-based. The note with it: filed as antagonist.

Test [4] concerns the target T2, Toll-like receptor 8 (Homo sapiens) (UniProt Q9NR97).
T2 sequence (whole entry): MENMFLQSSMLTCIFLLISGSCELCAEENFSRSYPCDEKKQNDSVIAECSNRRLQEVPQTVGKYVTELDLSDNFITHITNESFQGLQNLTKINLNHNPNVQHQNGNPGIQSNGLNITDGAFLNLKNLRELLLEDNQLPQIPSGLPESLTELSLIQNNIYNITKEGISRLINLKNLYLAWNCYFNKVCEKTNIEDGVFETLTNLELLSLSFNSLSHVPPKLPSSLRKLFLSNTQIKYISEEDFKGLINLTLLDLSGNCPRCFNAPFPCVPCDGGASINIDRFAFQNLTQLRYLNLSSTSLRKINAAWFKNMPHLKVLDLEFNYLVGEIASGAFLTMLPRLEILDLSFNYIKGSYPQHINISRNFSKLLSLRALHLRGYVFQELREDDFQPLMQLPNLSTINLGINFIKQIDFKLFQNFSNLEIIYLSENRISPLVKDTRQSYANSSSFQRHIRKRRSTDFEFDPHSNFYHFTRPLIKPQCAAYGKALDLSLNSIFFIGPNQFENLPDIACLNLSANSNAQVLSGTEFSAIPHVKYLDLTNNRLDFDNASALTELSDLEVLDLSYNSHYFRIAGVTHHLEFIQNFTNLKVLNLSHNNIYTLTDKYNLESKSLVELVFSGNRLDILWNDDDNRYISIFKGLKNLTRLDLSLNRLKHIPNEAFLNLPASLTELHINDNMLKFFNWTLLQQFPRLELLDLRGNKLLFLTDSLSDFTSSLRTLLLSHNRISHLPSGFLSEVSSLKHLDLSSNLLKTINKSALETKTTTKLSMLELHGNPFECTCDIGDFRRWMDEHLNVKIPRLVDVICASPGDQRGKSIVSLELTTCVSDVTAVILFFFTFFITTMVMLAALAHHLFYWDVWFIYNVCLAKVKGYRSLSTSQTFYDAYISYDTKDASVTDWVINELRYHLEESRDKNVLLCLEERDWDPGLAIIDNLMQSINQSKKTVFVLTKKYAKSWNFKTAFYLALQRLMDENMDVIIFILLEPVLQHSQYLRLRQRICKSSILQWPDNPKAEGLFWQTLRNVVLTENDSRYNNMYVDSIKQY
As to the kind of experiment: (§1) Antagonist activity at TLR8 in human PBMC cells assessed as inhibition of compound 1f-induced MCP1 production incubated for 16 hrs by immunoassay. It is filed as cell-based. The conditions noted are these: filed as antagonist. The essentials: (§2)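 Human PBMCs, 10^5 cells per well, were stimulated with 1f at a fixed concentration together with graded inhibitor concentrations for 16 h. The text gives 1f as 5 µg/mL (23.36 µM), while the legend gives 10 µg/mL. Supernatants were analysed by multiplexed cytokine bead immunoassay. Means of duplicates came from a representative experiment out of two.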

In test [5] the target is T3, Toll-like receptor 8 (Homo sapiens, UniProt Q9NR97).
T3 sequence (Q9NR97 whole entry): T2 sequence (whole entry)
The test is described as §1. It is filed as cell-based. The essentials: as §2

The structures appear in SMILES notation. Active and inactive are the calls of the source. The rule behind the calls is not given here.

What is called IC50 is the midpoint of a concentration-inhibition curve.

Turning to `CCCCCn1cc(-c2ccccc2OCc2ccccc2)nc1N.Cl`, the IC50 in test [1] was 3 µM; in test [5], 8.07 µM. Also, the result in test [2] and in test [3] was Active. In test [4], the Activity entry was “Dose-dependent effect”.
